Reference: ChEMBL document CHEMBL2311296, “Discovery of a potent and isoform-selective targeted covalent inhibitor of the lipid kinase PI3Kα” (J Med Chem, 2013)
Activity calls are given as the source filed them. The calls are words filed in the database; no cut-off is given here.

Tests used:
[1] = target: Phosphatidylinositol 4,5-bisphosphate 3-kinase catalytic subunit alpha isoform (Homo sapiens) (UniProt P42336); conditions: SK-OV-3, 1 to 1000 nM
[2] = test system: SK-OV-3; assay: Growth inhibition of human SKOV3 cells assessed as cell viability after 96 hrs by Cell Titre Glo assay; assay type: functional; conditions: SK-OV-3, 96 h
[3] = test system: MCF7; assay: Growth inhibition of human MCF7 cells assessed as cell viability after 96 hrs by Cell Titre Glo assay; assay type: functional; conditions: MCF7, 96 h
[4] = target: Phosphatidylinositol 4,5-bisphosphate 3-kinase catalytic subunit alpha isoform (Homo sapiens) (UniProt P42336); conditions: SK-OV-3, 500 nM
[5] = target: Phosphatidylinositol 4-phosphate 3-kinase C2 domain-containing subunit alpha (Homo sapiens, UniProt O00443); assay: Inhibition of PI3KC2A (unknown origin) by ADP-GLO assay
Chain of Phosphatidylinositol 4-phosphate 3-kinase C2 domain-containing subunit alpha (O00443 whole entry, the tested form may be a part): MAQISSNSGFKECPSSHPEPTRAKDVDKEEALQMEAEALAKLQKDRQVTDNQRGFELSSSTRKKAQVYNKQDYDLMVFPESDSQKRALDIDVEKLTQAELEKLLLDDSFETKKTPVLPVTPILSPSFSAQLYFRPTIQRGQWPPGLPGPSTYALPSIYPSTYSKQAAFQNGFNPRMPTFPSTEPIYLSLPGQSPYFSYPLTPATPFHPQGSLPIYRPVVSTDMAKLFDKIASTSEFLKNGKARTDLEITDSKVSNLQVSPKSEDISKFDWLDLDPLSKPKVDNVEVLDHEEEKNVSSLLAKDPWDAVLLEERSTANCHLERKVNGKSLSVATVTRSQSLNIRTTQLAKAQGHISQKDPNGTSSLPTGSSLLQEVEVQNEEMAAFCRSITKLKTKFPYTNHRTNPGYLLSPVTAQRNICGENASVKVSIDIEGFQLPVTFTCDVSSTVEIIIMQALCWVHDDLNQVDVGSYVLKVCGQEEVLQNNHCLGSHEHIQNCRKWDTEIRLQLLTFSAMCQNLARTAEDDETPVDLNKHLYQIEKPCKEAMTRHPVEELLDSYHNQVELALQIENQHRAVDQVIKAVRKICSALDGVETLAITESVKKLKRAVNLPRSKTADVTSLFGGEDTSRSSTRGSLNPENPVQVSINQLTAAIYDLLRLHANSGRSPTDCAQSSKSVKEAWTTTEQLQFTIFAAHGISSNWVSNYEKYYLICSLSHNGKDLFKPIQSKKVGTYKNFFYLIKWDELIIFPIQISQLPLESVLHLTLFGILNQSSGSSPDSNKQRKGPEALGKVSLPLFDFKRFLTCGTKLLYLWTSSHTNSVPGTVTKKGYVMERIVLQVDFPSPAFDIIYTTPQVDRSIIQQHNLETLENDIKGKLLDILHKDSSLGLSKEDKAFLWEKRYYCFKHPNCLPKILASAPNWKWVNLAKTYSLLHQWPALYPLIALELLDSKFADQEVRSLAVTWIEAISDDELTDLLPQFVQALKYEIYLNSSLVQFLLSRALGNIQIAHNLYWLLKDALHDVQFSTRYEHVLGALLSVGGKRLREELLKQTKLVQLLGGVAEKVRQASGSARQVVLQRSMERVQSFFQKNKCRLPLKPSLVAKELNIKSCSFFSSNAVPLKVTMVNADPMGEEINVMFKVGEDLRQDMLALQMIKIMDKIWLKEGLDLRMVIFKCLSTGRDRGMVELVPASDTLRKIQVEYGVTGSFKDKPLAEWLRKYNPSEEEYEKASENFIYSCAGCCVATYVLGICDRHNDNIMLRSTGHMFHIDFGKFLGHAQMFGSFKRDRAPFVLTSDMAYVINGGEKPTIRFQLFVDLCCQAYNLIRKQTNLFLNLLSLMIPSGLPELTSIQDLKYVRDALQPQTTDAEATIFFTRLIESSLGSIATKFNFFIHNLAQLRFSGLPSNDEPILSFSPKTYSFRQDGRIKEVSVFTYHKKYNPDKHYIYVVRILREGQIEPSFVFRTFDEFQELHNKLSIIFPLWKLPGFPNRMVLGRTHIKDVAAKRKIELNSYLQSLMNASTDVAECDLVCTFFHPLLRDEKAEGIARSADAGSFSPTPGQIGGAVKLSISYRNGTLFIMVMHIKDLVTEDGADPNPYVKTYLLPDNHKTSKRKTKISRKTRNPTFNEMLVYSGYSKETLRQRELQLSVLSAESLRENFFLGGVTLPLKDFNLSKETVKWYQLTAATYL
In short: (§1)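 Reaction Biology panel using ADP-Glo format at 10 μM ATP. Substrate was sphingosine for SPHK1 and SPHK2, and phosphatidylinositol for the other enzymes.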

[6] = test system: Mus musculus; assay: In vivo inhibition of PI3Kalpha in nude nu/nu mouse assessed as free P110alpha levels at 100 mg/kg, ip qd administered for 5 consecutive days measured 1 to 4 hrs post last dose by immunoblot method; assay type: functional, organism-based; parameters: dose 100 mg/kg
In short: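 Female nu/nu mice (n = 3/group) dosed ip at 100 mg/kg once daily for 5 days. Spleens harvested 1, 4 and 24 h after the last dose and homogenized. Lysate (150 μg protein) incubated with a biotinylated covalent probe at 1 μM for 1 h at RT, then immunoprecipitated with anti-p110α overnight at 4 °C. Immunoblot: streptavidin signal normalized to total p110α, expressed as % of vehicle.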

[7] = target: Phosphatidylinositol 4,5-bisphosphate 3-kinase catalytic subunit alpha isoform (Homo sapiens) (UniProt P42336); conditions: SK-OV-3, 500 nM; remark: listed apart in the source
[8] = target: Phosphatidylinositol 4-kinase alpha (Homo sapiens, UniProt P42356); assay: Inhibition of PI4Kalpha (unknown origin) by ADP-GLO assay
In short: as §1

[9] = target: Phosphatidylinositol 4,5-bisphosphate 3-kinase catalytic subunit gamma isoform (Homo sapiens, UniProt P48736); assay: Inhibition of PI3Kgamma (unknown origin) by HTRF assay
Chain of Phosphatidylinositol 4,5-bisphosphate 3-kinase catalytic subunit gamma isoform (P48736 whole entry, canonical isoform): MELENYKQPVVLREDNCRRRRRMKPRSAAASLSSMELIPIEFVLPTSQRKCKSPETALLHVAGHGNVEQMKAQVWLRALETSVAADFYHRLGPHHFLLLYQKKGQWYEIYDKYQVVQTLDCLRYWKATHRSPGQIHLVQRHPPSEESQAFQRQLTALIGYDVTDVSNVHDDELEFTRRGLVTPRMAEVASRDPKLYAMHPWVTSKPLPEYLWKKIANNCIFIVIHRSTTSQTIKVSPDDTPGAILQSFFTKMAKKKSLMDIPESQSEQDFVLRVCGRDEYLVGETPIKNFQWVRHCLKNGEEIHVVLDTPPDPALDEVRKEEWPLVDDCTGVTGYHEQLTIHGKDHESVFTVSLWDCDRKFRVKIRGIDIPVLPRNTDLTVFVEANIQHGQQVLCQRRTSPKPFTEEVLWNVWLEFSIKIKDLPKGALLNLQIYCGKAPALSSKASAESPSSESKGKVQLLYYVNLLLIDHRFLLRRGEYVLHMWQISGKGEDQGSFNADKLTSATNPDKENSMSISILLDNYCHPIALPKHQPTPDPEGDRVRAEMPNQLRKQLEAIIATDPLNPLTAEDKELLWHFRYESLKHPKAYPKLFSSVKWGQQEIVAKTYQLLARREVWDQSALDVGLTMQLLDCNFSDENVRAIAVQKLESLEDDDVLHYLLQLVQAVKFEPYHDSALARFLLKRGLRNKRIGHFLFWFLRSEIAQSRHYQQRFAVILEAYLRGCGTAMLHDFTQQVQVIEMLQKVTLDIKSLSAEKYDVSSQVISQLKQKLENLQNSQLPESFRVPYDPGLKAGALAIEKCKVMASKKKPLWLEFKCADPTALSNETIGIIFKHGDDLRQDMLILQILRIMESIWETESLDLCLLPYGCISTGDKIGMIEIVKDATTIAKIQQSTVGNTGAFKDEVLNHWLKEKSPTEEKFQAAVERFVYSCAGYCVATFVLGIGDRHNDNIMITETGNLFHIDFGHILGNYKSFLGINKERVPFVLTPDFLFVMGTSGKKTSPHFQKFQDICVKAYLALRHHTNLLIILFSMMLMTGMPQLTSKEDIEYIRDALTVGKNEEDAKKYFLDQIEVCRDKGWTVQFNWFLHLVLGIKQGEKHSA
In short: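 Contract lab panel, end-point HTRF format with phosphatidylinositol 4,5-bisphosphate as substrate and 10 μM ATP. Ten-point curve, 3-fold serial dilutions starting at 1 μM. Reported as an apparent IC50 (IC50App).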

[10] = target: T1, Sphingosine kinase 2 (Homo sapiens, UniProt Q9NRA0); assay: Inhibition of SPHK2 (unknown origin) by ADP-GLO assay
T1 sequence (Q9NRA0 whole entry): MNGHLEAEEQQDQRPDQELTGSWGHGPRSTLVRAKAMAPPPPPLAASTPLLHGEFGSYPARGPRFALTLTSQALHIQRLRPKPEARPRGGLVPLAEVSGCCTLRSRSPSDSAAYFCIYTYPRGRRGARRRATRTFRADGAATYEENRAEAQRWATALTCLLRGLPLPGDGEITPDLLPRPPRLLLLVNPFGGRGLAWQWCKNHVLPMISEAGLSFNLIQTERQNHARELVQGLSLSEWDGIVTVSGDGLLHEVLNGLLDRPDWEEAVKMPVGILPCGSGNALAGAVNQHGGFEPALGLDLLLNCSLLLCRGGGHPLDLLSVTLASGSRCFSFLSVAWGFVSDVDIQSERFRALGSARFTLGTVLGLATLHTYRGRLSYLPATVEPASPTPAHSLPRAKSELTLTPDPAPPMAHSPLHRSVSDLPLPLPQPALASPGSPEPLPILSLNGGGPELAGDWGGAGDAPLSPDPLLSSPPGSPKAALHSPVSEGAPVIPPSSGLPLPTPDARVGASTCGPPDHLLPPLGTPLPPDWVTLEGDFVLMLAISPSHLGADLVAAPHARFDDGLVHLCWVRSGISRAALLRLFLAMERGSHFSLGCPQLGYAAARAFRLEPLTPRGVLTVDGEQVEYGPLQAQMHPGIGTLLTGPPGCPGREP
In short: as §1

[11] = target: Phosphatidylinositol 4-kinase beta (Homo sapiens, UniProt Q9UBF8); assay: Inhibition of PI4Kbeta (unknown origin) by ADP-GLO assay
Chain of Phosphatidylinositol 4-kinase beta (Q9UBF8 whole entry): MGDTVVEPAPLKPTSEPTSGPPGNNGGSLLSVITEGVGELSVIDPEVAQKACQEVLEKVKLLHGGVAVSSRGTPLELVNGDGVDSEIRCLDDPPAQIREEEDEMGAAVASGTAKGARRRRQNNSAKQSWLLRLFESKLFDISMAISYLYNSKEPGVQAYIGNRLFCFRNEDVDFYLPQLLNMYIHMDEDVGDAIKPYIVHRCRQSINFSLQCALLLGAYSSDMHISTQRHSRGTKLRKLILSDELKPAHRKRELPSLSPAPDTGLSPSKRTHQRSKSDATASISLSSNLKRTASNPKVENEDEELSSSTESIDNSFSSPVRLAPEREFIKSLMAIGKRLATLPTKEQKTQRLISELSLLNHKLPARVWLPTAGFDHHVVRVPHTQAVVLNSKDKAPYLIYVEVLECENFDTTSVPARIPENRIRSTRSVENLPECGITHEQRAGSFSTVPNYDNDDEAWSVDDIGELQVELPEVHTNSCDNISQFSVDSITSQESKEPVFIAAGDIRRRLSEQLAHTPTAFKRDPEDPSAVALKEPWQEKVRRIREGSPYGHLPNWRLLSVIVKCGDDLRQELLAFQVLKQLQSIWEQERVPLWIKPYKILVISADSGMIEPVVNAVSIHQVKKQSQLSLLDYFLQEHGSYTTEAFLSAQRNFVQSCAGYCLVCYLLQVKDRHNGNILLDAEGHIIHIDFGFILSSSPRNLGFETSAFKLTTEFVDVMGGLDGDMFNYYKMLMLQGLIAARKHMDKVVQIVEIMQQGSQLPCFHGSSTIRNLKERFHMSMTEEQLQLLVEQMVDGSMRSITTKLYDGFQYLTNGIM
In short: as §1

[12] = test system: Plasma; assay: Plasma protein binding in human albumin-depleted plasma after 1 to 3 hrs by MALDI TOF/TOF mass spectrometry; assay type: ADME, cell-free
In short: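 Human plasma albumin-depleted, not fully, and diluted to 1 mg/mL. A 10 mM DMSO compound stock diluted 1:10 into it; incubated at 37 °C for 1 or 3 h. Samples desalted on C4 tips and analysed by MALDI TOF/TOF (sinapinic acid matrix, ovalbumin internal standard) for mass shifts.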

[13] = target: T2, Phosphatidylinositol 4,5-bisphosphate 3-kinase catalytic subunit delta isoform (Homo sapiens, UniProt O00329); assay: Inhibition of PI3Kdelta (unknown origin) by HTRF assay
T2 sequence (O00329 whole entry): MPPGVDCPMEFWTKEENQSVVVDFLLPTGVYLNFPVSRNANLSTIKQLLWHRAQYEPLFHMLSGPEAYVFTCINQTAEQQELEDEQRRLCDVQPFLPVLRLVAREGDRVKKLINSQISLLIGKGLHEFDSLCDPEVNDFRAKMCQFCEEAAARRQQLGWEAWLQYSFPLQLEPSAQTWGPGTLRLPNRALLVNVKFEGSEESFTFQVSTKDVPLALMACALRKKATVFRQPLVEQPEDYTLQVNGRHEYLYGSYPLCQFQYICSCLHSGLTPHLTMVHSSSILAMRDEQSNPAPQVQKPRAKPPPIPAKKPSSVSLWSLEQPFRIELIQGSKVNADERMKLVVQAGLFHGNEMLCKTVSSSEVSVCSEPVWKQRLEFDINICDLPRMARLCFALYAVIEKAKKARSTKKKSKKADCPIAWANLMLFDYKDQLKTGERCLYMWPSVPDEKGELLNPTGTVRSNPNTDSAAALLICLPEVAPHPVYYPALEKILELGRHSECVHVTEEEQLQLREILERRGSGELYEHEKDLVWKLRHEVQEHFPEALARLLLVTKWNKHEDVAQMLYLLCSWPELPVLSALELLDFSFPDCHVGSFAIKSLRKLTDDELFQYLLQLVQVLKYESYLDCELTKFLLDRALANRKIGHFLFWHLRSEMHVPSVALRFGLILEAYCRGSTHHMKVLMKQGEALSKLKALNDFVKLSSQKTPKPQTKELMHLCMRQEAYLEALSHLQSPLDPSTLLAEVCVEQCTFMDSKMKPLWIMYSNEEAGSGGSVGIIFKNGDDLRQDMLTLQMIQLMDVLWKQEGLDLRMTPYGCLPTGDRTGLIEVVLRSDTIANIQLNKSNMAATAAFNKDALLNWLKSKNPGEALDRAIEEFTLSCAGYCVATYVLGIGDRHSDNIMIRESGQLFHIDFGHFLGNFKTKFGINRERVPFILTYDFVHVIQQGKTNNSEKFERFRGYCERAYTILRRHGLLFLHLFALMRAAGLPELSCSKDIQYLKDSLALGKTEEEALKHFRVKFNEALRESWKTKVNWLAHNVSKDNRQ

[14] = target: T3, Phosphatidylinositol 4,5-bisphosphate 3-kinase catalytic subunit beta isoform (Homo sapiens, UniProt P42338); assay: Inhibition of PI3Kbeta (unknown origin) by HTRF assay
In short: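 PI3Kβ tested in a 10-concentration curve, 3-fold serial dilution starting at 1 μM, at 10 μM ATP. Substrate phosphatidylinositol 4,5-bisphosphate, HTRF read-out. Value reported as apparent IC50 from an end-point assay.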

[15] = target: Phosphatidylinositol 3-kinase catalytic subunit type 3 (Homo sapiens, UniProt Q8NEB9); assay: Inhibition of PI3KC3 (unknown origin) by ADP-GLO assay
In short: as §1

[16] = target: T3, Phosphatidylinositol 4,5-bisphosphate 3-kinase catalytic subunit beta isoform; assay: Binding affinity to human PI3Kbeta after 1 hr by MALDI TOF/TOF mass spectrometry
In short: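 Compound incubated with recombinant PI3K isoform enzyme at a 10:1 compound-to-enzyme molar ratio, room temperature, 1 h; covalent adduct formation read by mass spectrometry.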

[17] = target: Sphingosine kinase 1 (Homo sapiens, UniProt Q9NYA1); assay: Inhibition of SPHK1 (unknown origin) by ADP-GLO assay
Chain of Sphingosine kinase 1 (Q9NYA1 whole entry): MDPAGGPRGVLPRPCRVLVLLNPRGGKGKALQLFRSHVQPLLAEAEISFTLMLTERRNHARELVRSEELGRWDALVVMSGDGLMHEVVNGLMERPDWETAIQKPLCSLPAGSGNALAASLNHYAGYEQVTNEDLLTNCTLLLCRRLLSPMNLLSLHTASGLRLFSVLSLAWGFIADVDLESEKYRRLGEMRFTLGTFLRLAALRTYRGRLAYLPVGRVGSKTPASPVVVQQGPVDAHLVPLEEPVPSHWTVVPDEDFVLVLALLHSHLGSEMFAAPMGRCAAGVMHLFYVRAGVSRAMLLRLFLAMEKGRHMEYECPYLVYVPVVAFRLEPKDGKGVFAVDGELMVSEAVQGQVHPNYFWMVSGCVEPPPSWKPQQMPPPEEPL
In short: as §1

[18] = test system: Mus musculus; assay: In vivo inhibition of PI3Kalpha in nude nu/nu mouse spleen assessed as inhibition of Akt Ser473 phosphorylation at 100 mg/kg, ip qd administered for 5 consecutive days measured 1 to 4 hrs post last dose by immunoblotting method; assay type: functional, organism-based; parameters: dose 100 mg/kg
In short: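 Female nu/nu mice (n = 3/group) dosed ip at 100 mg/kg once daily for 5 days. Spleens collected 1, 4 and 24 h post last dose, frozen, then homogenized in extraction buffer with protease and phosphatase inhibitors. Lysates immunoblotted for P-Akt Ser473.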

Chain of Phosphatidylinositol 4,5-bisphosphate 3-kinase catalytic subunit alpha isoform (Homo sapiens) (P42336 whole entry, the tested form may be a part, canonical isoform): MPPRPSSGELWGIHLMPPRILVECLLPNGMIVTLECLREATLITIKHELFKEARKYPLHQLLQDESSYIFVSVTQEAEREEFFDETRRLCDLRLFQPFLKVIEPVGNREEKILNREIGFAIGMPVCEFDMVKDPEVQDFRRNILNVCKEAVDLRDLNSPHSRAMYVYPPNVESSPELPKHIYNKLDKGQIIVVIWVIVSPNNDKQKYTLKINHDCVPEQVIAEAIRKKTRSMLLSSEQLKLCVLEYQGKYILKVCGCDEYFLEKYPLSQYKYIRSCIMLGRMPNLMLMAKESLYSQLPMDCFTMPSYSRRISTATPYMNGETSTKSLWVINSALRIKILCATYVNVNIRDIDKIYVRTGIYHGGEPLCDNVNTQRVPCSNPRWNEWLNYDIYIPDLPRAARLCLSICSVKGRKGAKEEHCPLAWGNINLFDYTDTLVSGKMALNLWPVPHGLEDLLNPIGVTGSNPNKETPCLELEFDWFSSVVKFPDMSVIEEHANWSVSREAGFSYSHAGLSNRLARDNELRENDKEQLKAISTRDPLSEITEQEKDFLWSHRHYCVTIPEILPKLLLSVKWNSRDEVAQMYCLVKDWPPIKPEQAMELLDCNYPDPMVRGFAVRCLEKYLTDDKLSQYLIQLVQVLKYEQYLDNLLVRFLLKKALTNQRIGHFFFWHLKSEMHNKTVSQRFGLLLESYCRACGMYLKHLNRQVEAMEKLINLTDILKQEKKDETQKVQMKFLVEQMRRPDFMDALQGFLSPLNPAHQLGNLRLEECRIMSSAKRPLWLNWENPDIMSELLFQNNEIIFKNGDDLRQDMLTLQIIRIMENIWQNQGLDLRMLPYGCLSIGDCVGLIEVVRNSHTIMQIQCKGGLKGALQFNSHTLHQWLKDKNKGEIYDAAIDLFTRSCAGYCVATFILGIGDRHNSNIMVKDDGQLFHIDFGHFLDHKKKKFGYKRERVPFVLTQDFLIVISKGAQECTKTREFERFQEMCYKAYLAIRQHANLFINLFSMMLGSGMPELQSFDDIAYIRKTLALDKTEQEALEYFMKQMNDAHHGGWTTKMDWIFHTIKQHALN

| inhibition [1] | GI50 [2] [µM] | GI50 [3] [µM] | inhibition [4] | IC50 [5] [µM] | inhibition [7] | IC50 [8] [µM] | IC50 [9] [µM] | IC50 [10] [µM] | IC50 [11] [µM] | PPB [12] | IC50 [13] [µM] | IC50 [14] [µM] | IC50 [15] [µM] | Activity [16] | IC50 [17] [µM] | SMILES | Activity [6] | Activity [18] |
| --- | --- | --- | --- | --- | --- | --- | --- | --- | --- | --- | --- | --- | --- | --- | --- | --- | --- | --- |
| Active | 0.148 | 0.0702 | inactive | – | – | – | – | – | – | – | – | – | – | – | – | CS(=O)(=O)N1CCN(Cc2cc3nc(-c4cccc5[nH]ncc45)nc(N4CCOCC4)c3s2)CC1 [PICTILISIB] | – | – |
| – | 0.0776 | 0.0547 | – | > 1 | Active | > 1 | 0.24 | > 1 | > 1 | Not Active | 3.02 | 0.166 | > 1 | inactive | > 1 | CC(C)=CC(=O)CCC(=O)N1CCN(Cc2cc3nc(-c4cccc5[nH]ncc45)nc(N4CCOCC4)c3s2)CC1 | Active | Active |
